pEC50: −log10 of the molar value. Activity calls are given as the source filed them. The rule behind the calls is not given here.

Type in all cases: cell-based
Assay [1] has as its target T1, Neuronal acetylcholine receptor subunit alpha-7 (Homo sapiens, UniProt P36544). Description: Ratio of Silent agonist activity at human alpha7 nAChR expressed in Xenopus laevis oocytes assessed as increase in net charge in presence of type 2 PAM PNU-120596 relative to ACh to partial agonist activity at human alpha7 nAChR expressed in Xenopus laevis oocytes assessed as increase in net charge relative to ACh. The method in brief:
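PNU effectiveness: net-charge response of human α7 nAChR (Xenopus oocytes, −60 mV clamp) to compound co-applied with 10 μM PNU-120596, divided by the response to compound alone. Both responses were normalized to 60 μM ACh controls, with 12 s applications and 181 s washout.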

Assay [2] deals with T1, Neuronal acetylcholine receptor subunit alpha-7. Description: Partial agonist activity at human alpha7 nAChR expressed in Xenopus laevis oocytes assessed as increase in peak current amplitude at 30 uM at -60 mV holding potential treated for 12 secs followed by compound washout for 181 secs by whole cell two electrode voltage-clamp assay relative to ACh. The method in brief: (§1)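 Human α7 nAChR expressed in Xenopus laevis oocytes, two-electrode voltage clamp at −60 mV with 3 M KCl electrodes. Ringer's with atropine, pH 7.2, perfused at 2 mL/min. Compound was applied at 30 μM for 12 s with a 181 s washout. Peak current and net charge were each normalized to the mean of two prior 60 μM ACh controls in the same oocyte; the peak/net-charge ratio was taken. Mean ± SEM, at least four oocytes.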
(In general: In two-electrode clamp one electrode senses voltage and the other passes current.)

For assay [3] the target is unchanged. Description: Partial agonist activity at human alpha7 nAChR expressed in Xenopus laevis oocytes at -60 mV holding potential treated for 12 secs followed by compound washout for 181 secs by whole cell two electrode voltage-clamp assay relative to ACh.
Assay [4] shares this target. Description: Silent agonist activity at human alpha7 nAChR expressed in Xenopus laevis oocytes assessed as increase in net charge at 30 uM at -60 mV holding potential treated for 12 secs followed by compound washout for 181 secs in presence of type 2 PAM PNU-120596 by whole cell two electrode voltage-clamp assay relative to ACh. The method in brief: (§2)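 α7 (human) expressed in Xenopus oocytes, voltage-clamped at −60 mV, Ringer's pH 7.2 with atropine at 2 mL/min. Compound (3, 10 or 30 μM) was co-applied with PNU-120596 for 12 s, then washed out for 181 s. Net charge was expressed relative to the mean of two preceding 60 μM ACh control responses in the same oocyte. Mean ± SEM, at least four oocytes.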

The target is the same in assay [5]. Kind of assay: Partial agonist activity at human alpha7 nAChR expressed in Xenopus laevis oocytes assessed as increase in net charge at 30 uM at -60 mV holding potential treated for 12 secs followed by compound washout for 181 secs by whole cell two electrode voltage-clamp assay relative to ACh. The method in brief:
as §1

Assay [6] has the same target. Description: Silent agonist activity at human alpha7 nAChR expressed in Xenopus laevis oocytes assessed as increase in net charge at 3 uM at -60 mV holding potential treated for 12 secs followed by compound washout for 181 secs in presence of type 2 PAM PNU-120596 by whole cell two electrode voltage-clamp assay relative to ACh. The method in brief: as §2
For assay [7] the target is unchanged. Description: Ratio of partial agonist activity at human alpha7 nAChR expressed in Xenopus laevis oocytes assessed as increase in peak current amplitude relative to ACh to partial agonist activity at human alpha7 nAChR expressed in Xenopus laevis oocytes assessed as increase in net charge relative to ACh. The method in brief: as §1
The target is the same in assay [8]. Kind of assay: Silent agonist activity at human alpha7 nAChR expressed in Xenopus laevis oocytes assessed as increase in net charge at 10 uM at -60 mV holding potential treated for 12 secs followed by compound washout for 181 secs in presence of type 2 PAM PNU-120596 by whole cell two electrode voltage-clamp assay relative to ACh. The method in brief: as §2

For assay [9] the target is unchanged. Description: Silent agonist activity at human alpha7 nAChR expressed in Xenopus laevis oocytes assessed as increase in net charge at 3 to 10 uM at -60 mV holding potential treated for 12 secs followed by compound washout for 181 secs in presence of type 2 PAM PNU-120596 by whole cell two electrode voltage-clamp assay relative to ACh. The method in brief:
as §2

T1 sequence (P36544 whole entry): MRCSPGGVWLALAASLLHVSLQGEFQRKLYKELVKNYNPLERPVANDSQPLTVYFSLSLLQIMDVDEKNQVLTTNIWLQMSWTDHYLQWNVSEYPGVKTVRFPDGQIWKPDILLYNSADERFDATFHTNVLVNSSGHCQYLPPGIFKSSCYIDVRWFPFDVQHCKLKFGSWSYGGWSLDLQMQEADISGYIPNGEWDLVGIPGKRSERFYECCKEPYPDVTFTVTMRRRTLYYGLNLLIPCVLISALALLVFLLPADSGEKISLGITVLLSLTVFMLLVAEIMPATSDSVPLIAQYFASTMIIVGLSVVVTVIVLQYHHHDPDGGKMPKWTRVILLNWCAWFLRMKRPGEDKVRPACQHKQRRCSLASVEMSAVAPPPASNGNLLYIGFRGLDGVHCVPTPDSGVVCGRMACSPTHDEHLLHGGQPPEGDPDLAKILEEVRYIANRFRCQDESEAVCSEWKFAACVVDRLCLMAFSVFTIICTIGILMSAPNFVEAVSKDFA

Consider `c1ccc(-c2noc(CC3CN4CCC3CC4)n2)cc1` (stereo unspecified), for which the Ratio came to 3 in assay [1] and 2.16 in [7]. The fold change (FC) was determined as 1.3 in [2], 1.7 in assay [4], 0.602 in assay [5] and 17.4 in assay [6]. In addition, the pEC50 (in general, the negative decadic logarithm of the EC50, by convention in mol/L) in assay [3] was greater than 4.52.
For the compound `Cc1noc(CC2CN3CCC2CC3)n1` (stereo unspecified), the Ratio came to 121 in [1] and 0.62 in [7]. The fold change (FC) in [2] amounted to 0.026; in assay [4] it was 5.1; in assay [5], 0.042. Also, the outcome in assay [8] and in [6] was inactive.
For `c1cncc(-c2noc(CC3CN4CCC3CC4)n2)c1` (stereo unspecified), the figures for the Ratio in assay [1] and in assay [7] were 28 and 1.8, respectively. Further, the values for the fold change (FC) in assay [2], in assay [4] and in assay [5] were 0.867, 13.7 and 0.483, respectively.
For the compound `Cc1cccc(-c2noc(CC3C[N+]4(C)CCC3CC4)n2)c1` (stereo unspecified), the fold change (FC) was found to be 10.9 in assay [9], 0.079 in assay [2], 1.2 in [4] and 0.077 in [5]. The Ratio came to 16 in assay [1] and 1.03 in assay [7]. Besides, in assay [8], the outcome was inactive.
Take `C[N+]12CCC(CC1)C(Cc1nc(-c3cccc(Cl)c3)no1)C2` (stereo unspecified): the Ratio in [1] came out at 5; in assay [7], 1.94. Besides, the fold change (FC) in assay [2] was determined as 0.293; in assay [4], 0.7; in assay [5], 0.151.
In the same order, the values of `C[N+]12CCC(CC1)C(Cc1nc(-c3cccs3)no1)C2` (stereo unspecified) are 2, 0.81, 0.103, 0.2 and 0.127.
In the same order, the values of `Clc1cccc(-c2noc(CC3CN4CCC3CC4)n2)c1` (stereo unspecified) are 2, 3.76, 1.2, 0.6 and 0.32.
In the case of `Cc1cccc(-c2noc(CC3CN4CCC3CC4)n2)c1` (stereo unspecified), the Ratio came out at 178 in assay [1] and 4.85 in assay [7]. The fold change (FC) in assay [2] was found to be 2.11; in assay [4] it was 77.3; in assay [5], 0.434.
For `C[N+]12CCC(CC1)C(Cc1nc(-c3cccnc3)no1)C2` (stereo unspecified) the same measures were 81, 0.48, 0.023, 3.9 and 0.048.
In the same order, the values of `Fc1cccc(-c2noc(CC3CN4CCC3CC4)n2)c1` (stereo unspecified) are 2, 4.47, 2.05, 0.9 and 0.458.
Take `Brc1cccc(-c2noc(CC3CN4CCC3CC4)n2)c1` (stereo unspecified): the Ratio turned out to be 2 in assay [1] and 3.36 in assay [7]. Also, the fold change (FC) in assay [2] was 0.92; in [4], 0.5; in assay [5] it was 0.274.
For `C[N+]12CCC(CC1)C(Cc1nc(-c3cccc(Br)c3)no1)C2` (stereo unspecified) the same measures were 2, 2.49, 0.44, 0.3 and 0.177.
For `C[N+]12CCC(CC1)C(Cc1nc(-c3ccncc3)no1)C2` (stereo unspecified) the same measures were 55, 0.72, 0.034, 2.6 and 0.047.
Regarding `c1csc(-c2noc(CC3CN4CCC3CC4)n2)c1` (stereo unspecified), the Ratio is 10 in [1] and 4.06 in assay [7]. Besides, the fold change (FC) came to 2.06 in assay [2], 5 in assay [4], 0.508 in assay [5] and 13.4 in assay [6]. This compound had a pEC50 in assay [3] greater than 4.52.
With `COc1cccc(-c2noc(CC3C[N+]4(C)CCC3CC4)n2)c1` (stereo unspecified), the figures for the Ratio in assay [1] and in assay [7] were 14 and 0.92, respectively. In addition, the fold change (FC) came to 0.119 in assay [2], 1.8 in [4] and 0.129 in assay [5].
As for `COc1ccc(-c2noc(CC3C[N+]4(C)CCC3CC4)n2)cc1` (stereo unspecified), the result in assay [9] was Active. In addition, the Ratio in [1] amounted to 29; in [7], 0.68. The fold change (FC) in assay [2] was found to be 0.051; in assay [4] it was 2.2; in assay [5] it was 0.075.
For `C[N+]12CCC(CC1)C(Cc1nc(-c3ccco3)no1)C2` (stereo unspecified), the Ratio was found to be 1990 in [1] and 0.71 in assay [7]. The fold change (FC) in assay [2] turned out to be 0.01; in assay [4], 27.9; in assay [5] it was 0.014.
For `C[N+]12CCC(CC1)C(Cc1nc(-c3ccccc3)no1)C2` (stereo unspecified) the same measures were 21, 0.62, 0.069, 2.4 and 0.112.
Consider `COc1cccc(-c2noc(CC3CN4CCC3CC4)n2)c1` (stereo unspecified), for which the Ratio in assay [1] was found to be 2; in [7], 2.77. Also, the fold change (FC) was 1.42 in assay [2], 1 in [4] and 0.511 in [5].
In the same order, the values of `C[N+]12CCC(CC1)C(Cc1nc(-c3cccc(I)c3)no1)C2` (stereo unspecified) are 1, 3.62, 0.866, 0.3 and 0.239.
On to `FC(F)(F)c1cccc(-c2noc(CC3CN4CCC3CC4)n2)c1` (stereo unspecified), for which the results for the Ratio in [1] and in assay [7] were 2 and 2.62, respectively. The fold change (FC) in assay [2] came to 0.144; in [4], 0.1; in assay [5], 0.055.
With `c1cc(-c2noc(CC3CN4CCC3CC4)n2)ccn1` (stereo unspecified), the Ratio in assay [1] is 36; in assay [7], 0.79. The fold change (FC) in [2] turned out to be 0.553; in assay [4], 25.5; in [5], 0.703.
In the same order, the values of `Ic1cccc(-c2noc(CC3CN4CCC3CC4)n2)c1` (stereo unspecified) are 2, 4.94, 1.21, 0.5 and 0.245.
Regarding `COc1ccc(-c2noc(CC3CN4CCC3CC4)n2)cc1` (stereo unspecified), the Ratio in assay [1] was 4; in [7], 4.93. The fold change (FC) was 1.98 in assay [2], 1.6 in assay [4], 0.401 in assay [5] and 4.4 in assay [6]. Also, the pEC50 in [3] was greater than 4.52.
Take `C[N+]12CCC(CC1)C(Cc1nc(-c3cccc(F)c3)no1)C2` (stereo unspecified): the Ratio in assay [1] was found to be 5; in [7] it was 1.06. Also, the fold change (FC) in assay [2] worked out at 0.067; in assay [4], 0.3; in [5] it was 0.063.
In the same order, the values of `Cc1noc(CC2C[N+]3(C)CCC2CC3)n1` (stereo unspecified) are 100, 3, 0.003, 0.1 and 0.001.

Values taken from ChEMBL document CHEMBL4308856, “Novel 5-(quinuclidin-3-ylmethyl)-1,2,4-oxadiazoles to investigate the activation of the α7 nicotinic acetylcholine receptor subtype: Synthesis and electrophysiological evaluation” (Eur J Med Chem, 2018).
